Active and inactive are the calls of the source. The rule behind the calls is not given here.
What was measured:
SNU-449 [1] = assay: Cell cycle arrest in human SNU449 cells assessed as accumulation at G1 phase at 100 uM after 48 to 72 hrs using […]propidium iodide staining by flow cytometric analysis; format: functional, cell-based
SNU-449 [2] = assay: Decrease of cyclin D1 level in human SNU449 cells at 50 uM after 72 hrs by Western blotting relative to beta-actin; format: functional
In short: (§1)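 Western blots in SNU449 cells treated at a single intermediate level for 72 h, with DMSO as control. Blots probed cyclin D1, p21, p27 and p53. Band intensities were given as the ratio of protein to β-actin.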

SNU-449 [3] = assay: Effect on p27 expression in human SNU449 cells at 50 uM after 72 hrs by Western blotting relative to beta-actin; format: functional; in short: as §1
SNU-449 [4] = assay: Up-regulation of p21 expression in human SNU449 cells at 50 uM after 72 hrs by Western blotting relative to beta-actin; format: functional; in short: as §1
SNU-449 [5] = assay: Up-regulation of p53 expression in human SNU449 cells at 50 uM after 72 hrs by Western blotting relative to beta-actin; format: functional; in short: as §1
SNU-449 [6] = assay: Induction of apoptosis in human SNU449 cells at 50 to 100 uM after 72 hrs using annexin V/propidium iodide staining by flow cytometric analysis; format: functional, cell-based
In short: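 SNU449 cells were treated at two compound levels for 72 h, with DMSO as control. Apoptosis was detected by Annexin V/propidium iodide staining and flow cytometry, following the kit instructions. Values are averages ± SD.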

SNU-449 [7] = assay: Cytotoxicity against human SNU449 cells at 50 uM after 48 hrs; format: functional, cell-based
In short: (§2)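 Trypan blue exclusion counts on SNU449 cells grown in RPMI 1640 with 10% FBS and antibiotics. Compounds came from 10 mM DMSO stocks, diluted and tested at 50, 100 and 150 for 48 and 72 h in triplicate, with DMSO as control. Viable cells were counted in a Burker chamber. IC50 was derived from percentage viable cells relative to control.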

SNU-449 [8] = assay: Cytotoxicity against human SNU449 cells at 50 uM after 72 hrs; format: functional, cell-based; in short: as §2
SNU-449 [9] = assay: Cytotoxicity against human SNU449 cells after 48 hrs; format: functional, cell-based; settings: SNU-449, 48 h; in short: as §2
SNU-449 [10] = assay: Cytotoxicity against human SNU449 cells after 72 hrs; format: functional, cell-based; settings: SNU-449, 72 h; in short: as §2
[11] = target: RAC-alpha serine/threonine-protein kinase (Homo sapiens) (UniProt P31749); assay: Inhibition of AKT phosphorylation in human SNU449 cells at 25 uM after 48 hrs by Western blotting relative to beta-actin; format: cell-based; settings: SNU-449
In short: (§3)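 Western blot for P-AKT in SNU449 cells treated at 25, 50 and 100 for 48 h and 72 h, with DMSO-treated cells as control. Bands were quantified as the P-AKT to β-actin ratio.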

[12] = target: RAC-alpha serine/threonine-protein kinase (Homo sapiens) (UniProt P31749); assay: Inhibition of AKT phosphorylation in human SNU449 cells at 50 uM after 48 hrs by Western blotting relative to beta-actin; format: cell-based; settings: SNU-449; in short: as §3
[13] = target: RAC-alpha serine/threonine-protein kinase (Homo sapiens) (UniProt P31749); assay: Inhibition of AKT phosphorylation in human SNU449 cells at 100 uM after 48 hrs by Western blotting relative to beta-actin; format: cell-based; settings: SNU-449; in short: as §3
[14] = target: RAC-alpha serine/threonine-protein kinase (Homo sapiens) (UniProt P31749); assay: Inhibition of AKT phosphorylation in human SNU449 cells at 25 uM after 72 hrs by Western blotting relative to beta-actin; format: cell-based; settings: SNU-449; in short: as §3
[15] = target: RAC-alpha serine/threonine-protein kinase (Homo sapiens) (UniProt P31749); assay: Inhibition of AKT phosphorylation in human SNU449 cells at 50 uM after 72 hrs by Western blotting relative to beta-actin; format: cell-based; settings: SNU-449; in short: as §3
[16] = target: RAC-alpha serine/threonine-protein kinase (Homo sapiens) (UniProt P31749); assay: Inhibition of AKT phosphorylation in human SNU449 cells at 100 uM after 72 hrs by Western blotting relative to beta-actin; format: cell-based; settings: SNU-449; in short: as §3
[17] = target: RAC-alpha serine/threonine-protein kinase (Homo sapiens) (UniProt P31749); assay: Inhibition of AKT in human SNU449 cells assessed as phosphorylated RpS6 level at 50 uM after 48 hrs by Western blotting relative to beta-actin; format: cell-based; settings: SNU-449
In short: (§4)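 Western blots in SNU449 cells treated at a single intermediate level for 48 and 72 h, with DMSO as control. Blots probed P-ERK1/2, P-GSK-3β (Ser-9) and P-RpS6. Band intensities were given as the ratio of phosphoprotein to β-actin.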

[18] = target: RAC-alpha serine/threonine-protein kinase (Homo sapiens) (UniProt P31749); assay: Inhibition of AKT in human SNU449 cells assessed as phosphorylated RpS6 level at 50 uM after 72 hrs by Western blotting relative to beta-actin; format: cell-based; settings: SNU-449; in short: as §4
[19] = target: RAC-alpha serine/threonine-protein kinase (Homo sapiens) (UniProt P31749); assay: Inhibition of AKT in human SNU449 cells assessed as phosphorylated GSK3-beta level at 50 uM after 48 hrs by Western blotting relative to beta-actin; format: cell-based; settings: SNU-449; in short: as §4
[20] = target: RAC-alpha serine/threonine-protein kinase (Homo sapiens) (UniProt P31749); assay: Inhibition of AKT in human SNU449 cells assessed as phosphorylated GSK3-beta level at 50 uM after 72 hrs by Western blotting relative to beta-actin; format: cell-based; settings: SNU-449; in short: as §4
[21] = target: RAC-alpha serine/threonine-protein kinase (Homo sapiens) (UniProt P31749); assay: Inhibition of AKT in human SNU449 cells assessed as phosphorylated […] level at 50 uM after 72 hrs by Western blotting relative to beta-actin; format: cell-based; settings: SNU-449
[22] = target: RAC-alpha serine/threonine-protein kinase (Homo sapiens) (UniProt P31749); assay: Inhibition of AKT in human SNU449 cells assessed as phosphorylated ERK1/2 level at 50 uM after 48 hrs by Western blotting relative to beta-actin; format: cell-based; settings: SNU-449; in short: as §4
[23] = target: RAC-alpha serine/threonine-protein kinase (Homo sapiens) (UniProt P31749); assay: Inhibition of AKT in human SNU449 cells assessed as phosphorylated ERK1/2 level at 50 uM after 72 hrs by Western blotting relative to beta-actin; format: cell-based; settings: SNU-449; in short: as §4
SNU-449 [24] = assay: Cell cycle arrest in human SNU449 cells assessed as accumulation at G1 phase at 50 uM after 72 hrs using […]propidium iodide staining by flow cytometric analysis; format: functional, cell-based
[25] = target: RAC-alpha serine/threonine-protein kinase (Homo sapiens) (UniProt P31749); assay: Inhibition of AKT in human SNU449 cells assessed as beta-catenin level at 50 uM after 48 hrs by Western blotting relative to beta-actin; settings: SNU-449
[26] = target: RAC-alpha serine/threonine-protein kinase (Homo sapiens) (UniProt P31749); assay: Inhibition of AKT in human SNU449 cells assessed as total MDM2 protein level at 50 uM after 72 hrs by Western blotting relative to beta-actin; settings: SNU-449
[27] = target: RAC-alpha serine/threonine-protein kinase (Homo sapiens) (UniProt P31749); assay: Inhibition of AKT in human SNU449 cells assessed as phosphorylated MDM2 level at 50 uM after 72 hrs by Western blotting relative to beta-actin; settings: SNU-449
SNU-449 [28] = assay: Cell cycle arrest in human SNU449 cells assessed as decrease in S phase at 100 uM after 48 to 72 hrs using […]propidium iodide staining by flow cytometric analysis
SNU-449 [29] = assay: Cell cycle arrest in human SNU449 cells assessed as accumulation at G1 phase at 25 uM after 48 to 72 hrs using […]propidium iodide staining by flow cytometric analysis; format: functional, cell-based

RAC-alpha serine/threonine-protein kinase (Homo sapiens), sequence (P31749 whole entry): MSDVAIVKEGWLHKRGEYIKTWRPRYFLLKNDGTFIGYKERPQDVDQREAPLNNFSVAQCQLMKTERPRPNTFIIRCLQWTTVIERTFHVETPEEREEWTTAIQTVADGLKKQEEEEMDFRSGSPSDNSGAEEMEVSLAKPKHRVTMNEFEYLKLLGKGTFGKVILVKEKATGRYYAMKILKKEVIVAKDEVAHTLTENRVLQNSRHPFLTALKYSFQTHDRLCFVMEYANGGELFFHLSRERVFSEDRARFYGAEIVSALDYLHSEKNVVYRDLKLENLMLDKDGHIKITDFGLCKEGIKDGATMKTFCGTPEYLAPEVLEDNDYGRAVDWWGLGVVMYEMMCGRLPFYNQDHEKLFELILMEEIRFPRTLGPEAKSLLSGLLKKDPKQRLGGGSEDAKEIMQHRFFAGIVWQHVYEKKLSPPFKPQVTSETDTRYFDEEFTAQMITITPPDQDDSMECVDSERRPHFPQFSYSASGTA

Cc1cccc(NC(=O)c2cc(C(=O)Nc3ccc(N)cc3)n(-c3ccc(N)cc3)n2)c1C
Activity (SNU-449 [1]): Active
Ratio (SNU-449 [2]): 0.67
Ratio (SNU-449 [3]): 1.2
Ratio (SNU-449 [4]): 4.6
Ratio (SNU-449 [5]): 1.3
Activity (SNU-449 [6]): Active
Activity (SNU-449 [7]): Active
Activity (SNU-449 [8]): Active
IC50 (SNU-449 [9]): 150 µM
IC50 (SNU-449 [10]): 50 µM
Ratio [11]: 1.1
Ratio [12]: 0.58
Ratio [13]: 0.39
Ratio [14]: 1.9
Ratio [15]: 0.53
Ratio [16]: 0.64
Ratio [17]: 0.64
Ratio [18]: 0.49
Ratio [19]: 0.48
Ratio [20]: 0.6
Ratio [21]: 0.46
Ratio [22]: 2
Ratio [23]: 0.91
Activity (SNU-449 [24]): Active
Ratio [25]: 0.41
Ratio [26]: 1.4
Ratio [27]: 0.65
Activity (SNU-449 [28]): Active

Cc1cccc(-c2cc(C(=O)Nc3ccc(N)cc3)n(-c3ccc(N)cc3)n2)c1C
Activity (SNU-449 [1]): Active
Ratio (SNU-449 [2]): 0.39
Ratio (SNU-449 [3]): 0.95
Ratio (SNU-449 [4]): 4.6
Ratio (SNU-449 [5]): 1.4
Activity (SNU-449 [6]): Active
Activity (SNU-449 [7]): Active
Activity (SNU-449 [8]): Active
IC50 (SNU-449 [9]): < 100 µM
IC50 (SNU-449 [10]): < 50 µM
Ratio [11]: 1.2
Ratio [12]: 0.26
Ratio [13]: 0.07
Ratio [14]: 2.2
Ratio [15]: 0.32
Ratio [16]: 0.5
Ratio [17]: 0.5
Ratio [18]: 0.29
Ratio [19]: 0.18
Ratio [20]: 0.93
Ratio [21]: 0.75
Ratio [22]: 1.5
Ratio [23]: 1.1
Activity (SNU-449 [29]): Active
Ratio [25]: 0.57
Ratio [26]: 1.3
Ratio [27]: 0.4
Activity (SNU-449 [28]): Active

Source: ChEMBL document CHEMBL1938375, “Design, synthesis and biological evaluation of pyrazole derivatives as potential multi-kinase inhibitors in hepatocellular carcinoma” (Eur J Med Chem, 2012)
